From ChEMBL document CHEMBL3867483, “Gaining in pan-affinity towards sigma 1 and sigma 2 receptors. SAR studies on arylalkylamines” (Bioorg Med Chem, 2017)
pKi: −log10 of the molar value.

Assays:
[1] = Displacement of [3H]-DTG from sigma 2 receptor in rat liver membranes after 120 mins by scintillation counting analysis; format: cell membranes, Membrane
Method in brief: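 Rat liver homogenate (150 μg) incubated 120 min at room temperature with 3 nM [3H]-DTG in 50 mM Tris-HCl pH 8.0. Excess unlabeled (+)-pentazocine masked S1R, and high unlabeled DTG defined nonspecific binding. Compound at 10^-10 to 10^-5 M final, in duplicate. Filtered through PEI-presoaked filtermats and counted by scintillation. IC50 from nonlinear regression, converted to Ki by Cheng-Prusoff; mean ± SEM of three experiments.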

[2] = target: Sigma non-opioid intracellular receptor 1 (Cavia porcellus, UniProt Q60492); assay: Displacement of [3H]-(+)-pentazocine from sigma 1 receptor in guinea pig cerebral cortex membranes after 120 mins by scintillation counting analysis; parameters: species or system Membrane
[3] = Selectivity ratio of Ki for sigma 2 receptor in rat liver membranes to Ki for sigma 1 receptor in guinea pig cerebral cortex membranes; format: cell membranes
Method in brief: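 Ratio computed as Ki at S2R (rat liver, [3H]-DTG with S1R masked by (+)-pentazocine) divided by Ki at S1R (guinea pig cortex, [3H](+)-pentazocine). Both Ki values come from Cheng-Prusoff conversion of IC50s from 120 min displacement assays, each the mean of three experiments.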

Sequence of Sigma non-opioid intracellular receptor 1 (Q60492 whole entry): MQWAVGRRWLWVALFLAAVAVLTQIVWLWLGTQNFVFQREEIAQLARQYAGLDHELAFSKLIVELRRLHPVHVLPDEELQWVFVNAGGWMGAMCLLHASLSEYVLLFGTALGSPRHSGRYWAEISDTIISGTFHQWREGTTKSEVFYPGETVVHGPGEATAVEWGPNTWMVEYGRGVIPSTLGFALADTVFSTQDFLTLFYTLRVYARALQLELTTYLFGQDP

pKi [1]	pKi [2]	Ratio Ki [3]	Structure (SMILES)
6.06	6.62	3.62	COc1cccc(C(C)CCN(C)C)c1 (stereo not given)
7.15	7.07	1.2	CC(CCN1CCOCC1)c1ccccc1 (racemic)
7.36	–	22	CC(CCN(C)C)c1ccc2ccccc2c1 (racemic)
7.24	7.70	2.9	COc1ccc(C(C)CCN2CCCCC2)cc1 (racemic)
8.19	–	3.1	CC(CCN1CCC(Cc2ccccc2)CC1)c1ccccc1 (racemic)
7.46	7.44	0.97	COc1cccc(C(C)CCN2CCCCC2)c1 (racemic)
6.84	7.72	7.6	CC(CCN1CCC(Cc2ccccc2)CC1)c1ccc2ccccc2c1 (racemic)
7.30	8.82	33.3	CC(CCN1CCCCC1)c1ccc2ccccc2c1 (racemic)
6.59	6.94	2.2	COc1ccc(C(C)CCN(C)C)cc1 (racemic)
7.25	7.34	1.22	CC(CCN1CCCCC1)c1ccccc1 (racemic)
7.74	8.46	5.14	COc1ccc(C(C)CCN2CCC(Cc3ccccc3)CC2)cc1 (racemic)
7.04	6.86	0.67	COc1cccc(C(C)CCN2CCOCC2)c1 (racemic)
7.85	8.54	4.83	COc1cccc(C(C)CCN2CCC(Cc3ccccc3)CC2)c1 (racemic)
7.48	8.27	6.1	CC(CCN1CCOCC1)c1ccc2ccccc2c1 (racemic)
< 6.00	6.37	–	CC(CCN(C)C)c1ccccc1 (racemic)
7.17	7.12	0.89	COc1ccc(C(C)CCN2CCOCC2)cc1 (racemic)
